Data set [1] relates to TZM. In words: Cytotoxicity against human TZM-bl cells incubated for 3 days by MTS assay. It counts as cell-based. Conditions: 72 h. For orientation: Tetrazolium dyes change colour on reduction, which living cells bring about.
Data set [2] relates to Human immunodeficiency virus 1. In words: microbe, parasite or virus in culture. Conditions: Human immunodeficiency virus 1, subtypeA.
In data set [3] the test system is Human immunodeficiency virus 1. The data set can be described thus: microbe, parasite or virus in culture. The settings on record: Human immunodeficiency virus 1, subtypeA. This is another data set of the same source.
For data set [4], the system named is Human immunodeficiency virus 1. The data set can be described thus: Antiviral activity against HIV1 HXB2 infected in human TZM-bl cells preincubated for 30 min followed by viral infection and measured after 3 days by luciferase based assay. It counts as functional, organism-based. The settings on record: Human immunodeficiency virus 1, M:B_HXB2R. In outline:
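Single-cycle pseudovirus carrying HXB2 Env (CXCR4-tropic), made in HEK293T by co-transfecting an Env-deleted backbone (pSG3Δenv or pNL4-3.Luc.R-E-) with an Env plasmid. TZM-bl cells were seeded at 1 × 10^4/well and grown overnight. Virus was pretreated with graded compound concentrations, then added. Cells were washed and lysed, and IC50 was taken from percent inhibition.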

For data set [5], the system named is Human immunodeficiency virus 1. In words: Antiviral activity against HIV1-3B infected in human H9 cells assessed as inhibition in cell to cell HIV1 transmission to human TZM-bl acceptor cells incubated for 24 hrs by luciferase based assay. It counts as functional, organism-based. The settings on record: Human immunodeficiency virus 1, 3B.
Data set [6] concerns Human immunodeficiency virus 1. The data set can be described thus: Antiviral activity against HIV1-ADA infected in human MOLT4 cells assessed as inhibition in cell to cell HIV1 transmission to human TZM-bl acceptor cells incubated for 24 hrs by luciferase based assay. It counts as functional, organism-based. The settings on record: Human immunodeficiency virus 1, 24 h.

Consider `NC[C@@H](NC(=O)c1ccc(-c2ccc(C(F)(F)F)cc2)[nH]1)c1ncc(CO)s1`, for which the CC50 in data set [1] was determined as 42400 nM. Moreover, the IC50 came out at 700 nM in data set [2] and 800 nM in data set [3].
Consider `COc1cnc(-n2cnc(C)n2)c2[nH]cc(C(=O)C(=O)N3CCN(C(=O)c4ccccc4)CC3)c12`, for which the IC50 in data set [4] is < 1 nM; in data set [5], 20 nM; in data set [6], 200 nM.

As usually defined, the CC50 is the concentration giving 50% cytotoxicity. In general, IC50 refers to the point on the concentration scale where inhibition reaches its midpoint.
